How the values were obtained:
[1] = biological target: T1, 5-hydroxytryptamine receptor 1D (Homo sapiens, UniProt P28221); experiment: Displacement of [3H]5-HT binding to the cloned human 5-hydroxytryptamine 1D receptor stably expressed in CHO cells; assay type: cell-based
How it was run: (§1)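 Membranes from CHO cells stably expressing human 5-HT1D receptor were washed, pre-incubated 10 min at 37 °C, then assayed at 0.2 mg protein/mL in 50 mM Tris-HCl pH 7.7 with 4 mM CaCl2, 0.01 mM pargyline and 0.1% ascorbate. […] Filtration and counting followed; IC50 came from nonlinear regression; ≥3 experiments, geometric means.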

[2] = biological target: 5-hydroxytryptamine receptor 1B (Homo sapiens, UniProt P28222); experiment: Displacement of [3H]5-HT binding from cloned human 5-hydroxytryptamine 1B receptor stably expressed in CHO cells.; assay type: cell-based
[3] = biological target: T1, 5-hydroxytryptamine receptor 1D; experiment: Stimulation of [35S]GTP-gamma-S, binding in CHO cells expressing the 5-hydroxytryptamine 1D receptor; assay type: functional, cell-based
[4] = biological target: T1, 5-hydroxytryptamine receptor 1D; experiment: Displacement of [3H]5-HT binding from human 5-hydroxytryptamine 1D receptor expressed in CHO cells; assay type: cell-based
[5] = biological target: T1, 5-hydroxytryptamine receptor 1D; experiment: Relative efficacy in stimulation of [35S]GTP-gamma-S, binding in CHO cells compared to 5-HT; assay type: functional, cell-based
[6] = biological target: T1, 5-hydroxytryptamine receptor 1D; experiment: Stimulation of [35S]GTP-gamma-S, binding in CHO cells expressing the human 5-hydroxytryptamine 1D receptor.; assay type: functional, cell-based
How it was run: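 Membranes from CHO cells stably expressing human 5-HT1D were used at 40 μg protein/mL in HEPES 20 mM, NaCl 100 mM, MgCl2 10 mM, pargyline, ascorbate, pH 7.4. They were preincubated with 100 μM GDP plus compound for 20 min at 30 °C, then 15 min on ice. 100 pM [35S]GTPγS was added for 30 min at 30 °C, followed by filtration and counting. EC50 and Emax (relative to 5-HT maximum) came from nonlinear regression.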

[7] = biological target: T1, 5-hydroxytryptamine receptor 1D; experiment: Displacement of [3H]5-HT from human 5-hydroxytryptamine 1D receptor expressed in CHO cells; assay type: cell-based; how it was run: as §1

T1 sequence (P28221 whole entry): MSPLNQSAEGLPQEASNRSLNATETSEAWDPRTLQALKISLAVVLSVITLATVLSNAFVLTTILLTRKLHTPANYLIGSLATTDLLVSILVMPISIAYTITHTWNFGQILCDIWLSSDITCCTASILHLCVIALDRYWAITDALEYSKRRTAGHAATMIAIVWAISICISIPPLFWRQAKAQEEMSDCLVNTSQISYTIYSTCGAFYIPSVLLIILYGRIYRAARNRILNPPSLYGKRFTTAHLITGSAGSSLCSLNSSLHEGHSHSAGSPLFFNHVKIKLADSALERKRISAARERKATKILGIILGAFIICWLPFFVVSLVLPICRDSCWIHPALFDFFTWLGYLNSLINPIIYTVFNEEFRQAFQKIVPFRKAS
Sequence of 5-hydroxytryptamine receptor 1B (P28222 whole entry): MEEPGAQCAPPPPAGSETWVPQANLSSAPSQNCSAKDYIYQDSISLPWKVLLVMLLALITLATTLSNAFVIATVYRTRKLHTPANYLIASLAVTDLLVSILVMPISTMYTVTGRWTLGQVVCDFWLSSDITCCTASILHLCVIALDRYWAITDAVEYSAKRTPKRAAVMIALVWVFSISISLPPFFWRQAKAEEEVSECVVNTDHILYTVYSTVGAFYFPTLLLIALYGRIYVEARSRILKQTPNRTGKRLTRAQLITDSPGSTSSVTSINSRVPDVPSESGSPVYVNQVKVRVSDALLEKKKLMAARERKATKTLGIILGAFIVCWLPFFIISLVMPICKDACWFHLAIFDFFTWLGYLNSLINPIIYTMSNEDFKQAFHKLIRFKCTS

SMILES	IC50 [1] [nM]	IC50 [2] [nM]	EC50 [3] [nM]	IC50 [4] [nM]	Relative efficacy [5] [%]	EC50 [6] [nM]	IC50 [7] [nM]
CN1CCN(CCCCc2c[nH]c3ccc(-n4cnnc4)cc23)CC1	210	5100	–	–	–	–	–
FC(F)(F)c1ccc(CN2CCN(CCCc3c[nH]c4ccc(-n5cnnc5)cc34)CC2)cc1	–	282	11	5.2	82	–	–
CN(C)CCc1c[nH]c2ccc(-n3cnnc3)cc12	–	–	–	–	115	–	–
c1cc2[nH]cc(CCN3CCCC3)c2cc1-n1cnnc1	–	–	–	–	120	–	–
Fc1ccccc1CCN1CCN(CCCc2c[nH]c3ccc(-n4cnnc4)cc23)CC1	0.5	98	–	–	80	1.4	–
c1c[nH]c(CN2CCN(CCCc3c[nH]c4ccc(-n5cnnc5)cc34)CC2)n1	1.6	36	–	–	68	2	–
NC(=O)C(c1ccccc1)N1CCN(CCCc2c[nH]c3ccc(-n4cnnc4)cc23)CC1 (stereo in doubt; 6q) [listing 1 of 2 here]	–	–	–	–	61	–	–
Clc1ccc(CN2CCN(CCCc3c[nH]c4ccc(-n5cnnc5)cc34)CC2)cc1	0.5	59	–	–	63	1.2	–
Fc1ccc(CN2CCN(CCCc3c[nH]c4ccc(-n5cnnc5)cc34)CC2)cc1	0.1	20	–	–	77	0.3	–
CN1CCN(CCc2c[nH]c3ccc(-n4cnnc4)cc23)CC1	134	304	105	–	61	–	–
Fc1cccc(CCN2CCN(CCCc3c[nH]c4ccc(-n5cnnc5)cc34)CC2)c1	0.5	72	–	–	88	1	–
c1ccc(N2CCN(CCCc3c[nH]c4ccc(-n5cnnc5)cc34)CC2)cc1	1.4	13	–	–	–	–	–
NC(=O)C(c1ccccc1)N1CCN(CCCc2c[nH]c3ccc(-n4cnnc4)cc23)CC1 (stereo in doubt; 6p) [listing 1 of 2 here]	0.2	13	–	–	–	0.2	–
c1cncc(CCN2CCN(CCCc3c[nH]c4ccc(-n5cnnc5)cc34)CC2)c1	4.9	93	–	–	69	7.8	–
Fc1ccc(CCN2CCN(CCCc3c[nH]c4ccc(-n5cnnc5)cc34)CC2)cc1F	0.9	83	–	–	91	0.7	–
CC(CN1CCN(CCCc2c[nH]c3ccc(-n4cnnc4)cc23)CC1)c1ccccc1 (stereo not drawn)	0.8	45	–	–	94	0.3	–
Fc1ccc(CCN2CCN(CCCc3c[nH]c4ccc(-n5cnnc5)cc34)CC2)cc1	–	–	–	–	81	–	–
CC(c1ccccc1)N1CCN(CCCc2c[nH]c3ccc(-n4cnnc4)cc23)CC1 (stereo not drawn)	1	13	–	–	–	–	–
CC(=O)Nc1ccc(CCN2CCN(CCCc3c[nH]c4ccc(-n5cnnc5)cc34)CC2)cc1	–	260	–	–	85	1.8	–
Cc1noc(-c2ccc(CCN3CCN(CCCc4c[nH]c5ccc(-n6cnnc6)cc45)CC3)cc2)n1	6.9	46	–	–	–	–	–
c1cc2[nH]cc(CCCN3CCOCC3)c2cc1-n1cnnc1	8.8	7.4	–	–	–	–	–
c1coc(CN2CCN(CCCc3c[nH]c4ccc(-n5cnnc5)cc34)CC2)c1	0.4	18	–	–	66	0.5	–
CC(=O)Nc1cccc(CN2CCN(CCCc3c[nH]c4ccc(-n5cnnc5)cc34)CC2)c1	0.2	2.4	–	–	70	0.2	–

SMILES	IC50 [1] [nM]	IC50 [2] [nM]	EC50 [3] [nM]	IC50 [4] [nM]	Relative efficacy [5] [%]	EC50 [6] [nM]	IC50 [7] [nM]
NC(=O)C(c1ccccc1)N1CCN(CCCc2c[nH]c3ccc(-n4cnnc4)cc23)CC1 (stereo in doubt; 6p) [listing 2 of 2 here]	–	–	–	–	77	–	–
c1cncc(CN2CCN(CCCc3c[nH]c4ccc(-n5cnnc5)cc34)CC2)c1	0.3	22	–	–	69	0.3	–
O=C1CN(Cc2ccccc2)CCN1CCCc1c[nH]c2ccc(-n3cnnc3)cc12	173	3900	–	–	–	–	–
OCC(c1ccccc1)N1CCN(CCCc2c[nH]c3ccc(-n4cnnc4)cc23)CC1 (stereo not drawn)	0.7	9.5	–	–	74	0.3	–
CN1CCN(CCCc2c[nH]c3ccc(-n4cnnc4)cc23)CC1	33	309	54	–	95	–	–
c1cc(CN2CCN(CCCc3c[nH]c4ccc(-n5cnnc5)cc34)CC2)ccn1	0.6	23	–	–	66	1	–
CN(C)C(=O)C(c1ccccc1)N1CCN(CCCc2c[nH]c3ccc(-n4cnnc4)cc23)CC1 (stereo not drawn)	1	102	–	–	68	0.8	–
c1ccc(CN2CCN(CCCc3c[nH]c4ccc(-n5cnnc5)cc34)CC2)cc1	0.1	11	–	–	57	0.2	–
c1ccc(CNC[C@@H]2CCN(CCc3c[nH]c4ccc(-n5cnnc5)cc34)C2)cc1	–	37	–	0.6	102	–	–
c1ccc(CCCN2CCN(CCCc3c[nH]c4ccc(-n5cnnc5)cc34)CC2)cc1	4.9	85	–	–	68	4	–
NC(=O)C(c1ccccc1)N1CCN(CCCc2c[nH]c3ccc(-n4cnnc4)cc23)CC1 (stereo in doubt; 6q) [listing 2 of 2 here]	–	55	3.8	2.3	–	–	–
c1cc2[nH]cc(CCCN3CCNCC3)c2cc1-n1cnnc1	31	145	–	–	–	–	–
O=C1CN(CCCc2c[nH]c3ccc(-n4cnnc4)cc23)CCN1Cc1ccccc1	6.6	282	–	–	85	7.5	–
CC(=O)Nc1ccc(CN2CCN(CCCc3c[nH]c4ccc(-n5cnnc5)cc34)CC2)cc1	2.5	56	–	–	78	6.1	–
O=C1CN(CCCc2c[nH]c3ccc(-n4cnnc4)cc23)CCN1CCc1ccccc1	5.2	78	–	–	–	–	–
S=C1CN(CCCc2c[nH]c3ccc(-n4cnnc4)cc23)CCN1Cc1ccccc1	0.8	18	–	–	97	2.3	–
c1cnc(N2CCN(CCCc3c[nH]c4ccc(-n5cnnc5)cc34)CC2)nc1	0.6	0.5	–	–	59	0.6	–
c1cc(CN2CCN(CCCc3c[nH]c4ccc(-n5cnnc5)cc34)CC2)co1	–	27	–	–	70	0.3	1.1
c1ccc(CCN2CCN(CCCc3c[nH]c4ccc(-n5cnnc5)cc34)CC2)cc1	–	–	–	–	73	1.7	–
CNCC(c1ccccc1)N1CCN(CCCc2c[nH]c3ccc(-n4cnnc4)cc23)CC1 (stereo not drawn)	0.9	17	–	–	103	1.7	–
N#Cc1ccc(CN2CCN(CCCc3c[nH]c4ccc(-n5cnnc5)cc34)CC2)cc1	0.7	130	–	–	71	1.1	–
c1ccc(CN2CCN(CCCc3c[nH]c4ccc(-n5cnnc5)cc34)CC2)nc1	0.4	18	–	–	67	0.3	–

— ChEMBL document CHEMBL1132698, “3-(Piperazinylpropyl)indoles: selective, orally bioavailable h5-HT1D receptor agonists as potential antimigraine agents” (J Med Chem, 1999)
